# According to ChEMBL document CHEMBL5260803, “Discovery of Novel, Orally Bioavailable β-Amino Acid Azaindole Inhibitors of Influenza PB2” (ACS Med Chem Lett, 2017):
# Assays:
# Assay type in all cases: functional, organism-based
# Influenza A virus [1] = test: Antiviral activity against oseltamivir resistant Influenza A virus A/Texas/48/2009 (H1N1) infected in MDCK cells incubated for 72 hrs by cell protection assay
# Method in brief: (§1)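 MDCK cells incubated with test compound and influenza A virus for 72 h. EC50 is the concentration giving 50% cell protection, reported as the mean of N=3. Oseltamivir resistant or sensitive status was assigned by externally validated phenotypic or genetic analysis.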
# Influenza A virus [2] = test: Antiviral activity against oseltamivir resistant Influenza A virus A/Texas/12/2007 (H3N2) infected in MDCK cells incubated for 72 hrs by cell protection assay; method in brief: as §1
# Influenza A virus [3] = test: Antiviral activity against oseltamivir resistant Influenza A virus A/Georgia/20/2006 (H1N1) infected in MDCK cells incubated for 72 hrs by cell protection assay; method in brief: as §1
smiles,measurement,setting,value
CC(C)(C)[C@@H](CC(=O)O)Nc1nc(-c2c[nH]c3ncc(F)cc23)ncc1F,EC50,Influenza A virus [1],2 nM
same,EC50,Influenza A virus [2],30 nM
same,EC50,Influenza A virus [3],2 nM
